Here are results for ten molecules from ChEMBL document CHEMBL1141860, “Synthesis and monoamine transporter affinity of 3-aryl substituted trop-2-enes” (Bioorg Med Chem Lett, 2005).

For assay [1], the target named is Sodium-dependent dopamine transporter (Homo sapiens, UniProt Q01959). Nature of the assay: Displacement of [3H]WIN-35428 from human DAT.
The target in assay [2] is Sodium-dependent serotonin transporter (Homo sapiens, UniProt P31645). Nature of the assay: Displacement of [3H]Citalopram from human SERT. In a few lines:
(§1)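 Competitive radioligand binding at human transporters. The tritiated standard ligand matched each transporter: WIN-35,428 for DAT, citalopram for SERT, and nisoxetine for NET.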
A general note: Loss of bound radioactivity is the signal in a displacement assay; it reports binding, not function.

Assay [3] deals with Sodium-dependent noradrenaline transporter (Homo sapiens, UniProt P23975). The assay is described as follows: Displacement of [3H]nisoxetine from human NET. In a few lines: as §1
Assay [4] addresses Monoamine transporters; serotonin & dopamine (Homo sapiens) (UniProt P31645+Q01959). Nature of the assay: Selectivity for human DAT over human SERT. It counts as protein assay.
Assay [5] addresses Monoamine transporters; Norepinephrine & dopamine (Homo sapiens) (UniProt Q01959+P23975). Nature of the assay: Selectivity for human DAT over human NET. It counts as protein assay.
For assay [6], the target named is Serotonin and norepinephrine transporters (SERT/NET) (Homo sapiens) (UniProt P31645+P23975). Nature of the assay: Selectivity for human SERT over human NET. It counts as protein assay.
Serotonin and norepinephrine transporters (SERT/NET) (Homo sapiens), sequence (P23975 whole entry, looked up): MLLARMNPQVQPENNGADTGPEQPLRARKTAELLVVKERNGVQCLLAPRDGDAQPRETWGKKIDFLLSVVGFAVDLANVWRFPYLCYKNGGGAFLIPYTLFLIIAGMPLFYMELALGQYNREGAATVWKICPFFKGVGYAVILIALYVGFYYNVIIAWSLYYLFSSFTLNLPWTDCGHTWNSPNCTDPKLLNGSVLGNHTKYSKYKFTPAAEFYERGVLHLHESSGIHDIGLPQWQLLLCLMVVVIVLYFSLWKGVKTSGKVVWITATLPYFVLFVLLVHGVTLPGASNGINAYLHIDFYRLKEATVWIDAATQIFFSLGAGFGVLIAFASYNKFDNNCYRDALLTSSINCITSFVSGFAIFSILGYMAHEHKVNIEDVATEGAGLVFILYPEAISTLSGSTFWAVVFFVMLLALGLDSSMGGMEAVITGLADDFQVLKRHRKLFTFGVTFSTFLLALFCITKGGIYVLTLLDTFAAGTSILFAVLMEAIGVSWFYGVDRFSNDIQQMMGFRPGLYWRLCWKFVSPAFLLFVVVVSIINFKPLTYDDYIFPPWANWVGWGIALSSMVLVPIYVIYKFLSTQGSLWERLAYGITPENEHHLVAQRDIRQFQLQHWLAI
Serotonin and norepinephrine transporters (SERT/NET) (Homo sapiens), sequence (P31645 whole entry, looked up): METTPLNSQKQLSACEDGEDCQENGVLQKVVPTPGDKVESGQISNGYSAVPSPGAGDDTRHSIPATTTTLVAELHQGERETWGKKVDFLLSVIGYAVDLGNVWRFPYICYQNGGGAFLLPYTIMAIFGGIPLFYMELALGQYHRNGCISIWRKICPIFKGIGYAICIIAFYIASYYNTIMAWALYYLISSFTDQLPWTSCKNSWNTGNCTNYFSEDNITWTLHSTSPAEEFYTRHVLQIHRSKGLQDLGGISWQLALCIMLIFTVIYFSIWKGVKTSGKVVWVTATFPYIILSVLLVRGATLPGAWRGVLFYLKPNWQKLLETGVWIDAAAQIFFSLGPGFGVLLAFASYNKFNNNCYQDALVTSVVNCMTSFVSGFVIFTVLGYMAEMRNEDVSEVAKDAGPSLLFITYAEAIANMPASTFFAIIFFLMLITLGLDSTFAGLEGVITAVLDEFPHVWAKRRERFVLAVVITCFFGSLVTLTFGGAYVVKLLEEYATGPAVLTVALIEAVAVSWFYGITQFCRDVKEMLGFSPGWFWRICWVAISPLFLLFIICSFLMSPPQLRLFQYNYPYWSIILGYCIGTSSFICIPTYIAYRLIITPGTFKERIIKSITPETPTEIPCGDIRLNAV

Monoamine transporters; serotonin & dopamine (Homo sapiens), sequence (P31645 whole entry, looked up): as above
Monoamine transporters; serotonin & dopamine (Homo sapiens), sequence (Q01959 whole entry, looked up): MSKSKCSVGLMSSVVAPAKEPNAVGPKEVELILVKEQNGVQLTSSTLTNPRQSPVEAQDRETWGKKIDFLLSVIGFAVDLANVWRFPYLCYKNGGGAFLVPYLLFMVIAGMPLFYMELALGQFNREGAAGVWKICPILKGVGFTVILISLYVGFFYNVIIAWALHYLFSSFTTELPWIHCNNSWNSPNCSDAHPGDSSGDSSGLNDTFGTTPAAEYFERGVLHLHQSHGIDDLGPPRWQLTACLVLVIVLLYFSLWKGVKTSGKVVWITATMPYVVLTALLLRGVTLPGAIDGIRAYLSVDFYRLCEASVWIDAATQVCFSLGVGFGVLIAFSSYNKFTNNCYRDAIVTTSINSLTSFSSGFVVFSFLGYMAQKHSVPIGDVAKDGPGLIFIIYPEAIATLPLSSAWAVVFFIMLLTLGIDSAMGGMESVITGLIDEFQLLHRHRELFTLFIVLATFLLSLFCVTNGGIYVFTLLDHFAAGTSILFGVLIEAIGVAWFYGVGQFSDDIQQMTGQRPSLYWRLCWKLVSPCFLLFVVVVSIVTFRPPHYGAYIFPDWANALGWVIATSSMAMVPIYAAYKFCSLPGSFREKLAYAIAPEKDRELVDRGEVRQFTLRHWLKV
Sodium-dependent serotonin transporter, sequence (P31645 whole entry): as the sequence (P31645 whole entry, looked up) above
Sodium-dependent dopamine transporter, sequence (Q01959 whole entry): as the sequence (Q01959 whole entry, looked up) above
Monoamine transporters; Norepinephrine & dopamine (Homo sapiens), sequence (P23975 whole entry, looked up): as the sequence (P23975 whole entry, looked up) above
Monoamine transporters; Norepinephrine & dopamine (Homo sapiens), sequence (Q01959 whole entry, looked up): as the sequence (Q01959 whole entry, looked up) above
Sodium-dependent noradrenaline transporter, sequence (P23975 whole entry): as the sequence (P23975 whole entry, looked up) above

In the case of `CN1C2CCC1CC(O)(c1cccc(-c3ccccc3)c1)C2` (centres undefined), the IC50 (as a rule, the midpoint of a concentration-inhibition curve) in assay [1] was 21.9 µM; in assay [2] it was 3.77 µM; in assay [3] it was 41.5 µM. Also, the Ratio IC50 in assay [4] came to 5.81; in assay [5], 0.53; in assay [6] it was 0.091.

For `CN1C2C=C(c3ccc4c(c3)Cc3ccccc3-4)CC1CC2` (centres undefined), the IC50 in assay [1] was 0.757 µM; in assay [2], 0.0145 µM; in assay [3] it was 3.36 µM. For the same molecule, the results for the Ratio IC50 in assay [4], in assay [5] and in assay [6] were 52.2, 0.23 and 0.0043, respectively.

As to `CN1C2CCC1CC(O)(c1ccccc1-c1ccccc1)C2` (centres undefined), the figures for the IC50 in assay [1], in assay [2] and in assay [3] were 3.98 µM, 2.52 µM and 66.3 µM, respectively. Also, the Ratio IC50 in assay [4] was determined as 1.58; in assay [5], 0.06; in assay [6] it was 0.038.

With `CN1C2C=C(c3ccccc3-c3ccccc3)CC1CC2` (centres undefined), the IC50 in assay [2] is 1.71 µM; in assay [3], 6.43 µM. The Ratio IC50 in assay [4] turned out to be 5.4; in assay [5], 1.44; in assay [6], 0.27.

Turning to `C[N+]1(CCl)C2C=C(c3ccccc3-c3ccccc3)CC1CC2` (centres undefined), the values for the IC50 in assay [1], in assay [2] and in assay [3] were 67 µM, 16.1 µM and 2.02 µM, respectively. Moreover, the Ratio IC50 was 4.2 in assay [4], 33.2 in assay [5] and 8 in assay [6].

For the molecule `CN1C2C=C(c3cccc(-c4ccccc4)c3)CC1CC2` (centres undefined), the IC50 was determined as 7.22 µM in assay [1], 0.67 µM in assay [2] and 23 µM in assay [3]. In addition, the Ratio IC50 is 10.8 in assay [4], 0.314 in assay [5] and 0.029 in assay [6].

As to `CN1C2C=C(c3c[nH]c4ccccc34)CC1CC2` (centres undefined), the IC50 in assay [1] is 0.603 µM; in assay [2], 0.0726 µM; in assay [3], 3.96 µM. Moreover, the Ratio IC50 in assay [4] amounted to 8.3; in assay [5], 0.15; in assay [6], 0.018.

With `CN1C2CCC1CC(O)(C1c3ccccc3-c3ccc(Br)cc31)C2` (centres undefined), the half-inhibitory concentration (IC50) in assay [1] is 16.8 µM; in assay [2], 2.57 µM; in assay [3], 62.6 µM. Besides, the figures for the Ratio IC50 in assay [4], in assay [5] and in assay [6] were 6.5, 0.27 and 0.041, respectively.

In the case of `CN1C2C=C(C3c4ccccc4-c4ccccc43)CC1CC2` (centres undefined), the IC50 in assay [1] came to 9.35 µM; in assay [2], 0.69 µM; in assay [3], 82.7 µM. The Ratio IC50 in assay [4] came out at 13.6; in assay [5], 0.113; in assay [6], 0.0083.

Consider `CN1C2CCC1CC(O)(C1c3ccccc3-c3ccccc31)C2` (centres undefined), for which the IC50 in assay [1] was found to be 0.543 µM; in assay [2], 35.4 µM; in assay [3], 158 µM. Further, the Ratio IC50 turned out to be 0.015 in assay [4], 0.0034 in assay [5] and 0.22 in assay [6].
